Most compounds without a hit are left out; they make up all but 2.1% or so of the library.
ARNT TACC3 PPI – disruptors of ARNT/TACC3 protein interaction, primary screen, biochemical, AlphaScreen, single concentration; inhibition, % at 9.99 µM; Transforming acidic coiled-coil-containing protein 3 (Homo sapiens), Q9Y6A5; AlphaScreen His-ARNT PAS-B/GST-TACC3 binding, luminescence; TACC3 fragment carries E629A point mutation; actives 0.66% (n = 390,000);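 active means mean inhibition of replicates at least 50% and at least half of replicates each reaching 50%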
UCH37 DUB inh – inhibitors of human UCH37 deubiquitinase, primary screen, biochemical, Ub-AMC cleavage, fluorescence; AID 588478, 2011; purified proteasome/UCH37; inhibition, % (concentration not given with the values); actives 0.33% (n = 330,000); Ubiquitin carboxyl-terminal hydrolase isozyme L5 (Homo sapiens), Q9Y5K5;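 active means mean inhibition over replicate wells above about 20%, limit read from the data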
Target sequence (Q9Y5K5 whole entry, looked up): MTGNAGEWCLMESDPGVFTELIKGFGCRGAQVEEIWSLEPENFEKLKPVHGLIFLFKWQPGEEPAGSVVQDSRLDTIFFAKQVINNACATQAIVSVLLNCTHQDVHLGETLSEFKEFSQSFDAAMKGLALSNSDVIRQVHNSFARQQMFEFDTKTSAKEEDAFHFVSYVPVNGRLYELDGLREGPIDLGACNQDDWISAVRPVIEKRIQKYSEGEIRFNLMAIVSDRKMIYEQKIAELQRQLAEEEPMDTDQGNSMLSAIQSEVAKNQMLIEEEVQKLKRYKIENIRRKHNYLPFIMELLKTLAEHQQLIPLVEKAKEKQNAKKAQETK
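Material: Human UCH37 enzyme supplied as purified proteasome complex | Schedule: 30 min preincubation with enzyme, 25 min cleavage at room temperature | Detection: AMC fluorescence 355/460 nm | Measure: % inhibition of Ub-AMC cleavage fluorescence | Controls: Wells without proteasome as full block, compound-free enzyme plus substrate as uninhibited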
Cardiac RTF inh – cardiac RTF calcium sensitivity inhibitors, primary screen, biochemical, IANBD-TnC fluorescence, EC70 calcium | actives 0.12% (n = 340,000) | inhibition, % at 7.15 µM | IANBD-labeled cardiac RTF, Ca2+ fluorescence;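 active means inhibition above the mean inhibition of all tested compounds plus 3 SD, cut at about 17% in these data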;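 further: assay run at fixed EC70 calcium of 1.6 mM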
cardiac RTF act – cardiac RTF calcium sensitivity activators, primary screen, biochemical, IANBD-TnC fluorescence, EC20 calcium. actives 0.24% (n = 340,000). IANBD-labeled TnC RTF fluorescence at EC20 calcium; 0% EC20 calcium, 100% full calcium. activation, % at 7.2 µM. Troponin I, cardiac muscle (Homo sapiens) + Troponin T, cardiac muscle (Homo sapiens) + …. AID 493008, 2010;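 active means activation above the mean over all tested compounds plus 3 SD, cut at about 30% in these data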;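 further: rise in fluorescence read as greater calcium sensitivity of cardiac thin filaments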
Efflux pump mplx – inhibitors of Candida efflux pumps in yeast, primary screen, S. cerevisiae, Nile Red, multiplex | actives 0.44% (n = 330,000) | inhibition, % at 10 µM | S. cerevisiae Candida pump triplex | AID 485275, 2010;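 active means plate passing quality check with inhibition over a set limit, or well fluorescence over plate mean plus 4 SD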;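 further: Nile Red retained in pooled yeast measured as flow cytometry median fluorescence; higher means more Nile Red kept so more efflux inhibition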
SUMO Mot1 rescue – yeast Mot1-301 growth rescue at high temperature, primary screen, SUMOylation pathway inhibitor project, S. cerevisiae, ATP luminescence, 38.5C. S. cerevisiae Mot1-301 growth rescue; percent above DMSO median, 100 means doubled. growth rescue, % at 18.8 µM. actives 1% (n = 320,000);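 active means every valid replicate shows activation above 250% relative to neutral control wells; inactive means the rest, any valid replicate at or below 250%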
AlphaScreen ctr – AlphaScreen signal interference compounds, dose response, artefact control for ARNT-TACC3 interaction inhibitor project, biochemical, luminescence, cherry-pick. AC50, µM (titrated, usually from 68 µM). His-ARNT PASB-GST AlphaScreen artifact counter-screen. shares compounds with ARNT TACC3 PPI. actives 50% (n = 1,200);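 active means every separate test run was called active for a drop in luminescence, with AC50 within twice the top valid dose, actives reach about 71 µM in these data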
Numbers stand for hits; n = inactive; x = no result given; + = active, no number.

SMILES | ARNT TACC3 PPI | UCH37 DUB inh | Cardiac RTF inh | cardiac RTF act | Efflux pump mplx | SUMO Mot1 rescue | AlphaScreen ctr
Oc1c(Br)cccc1/C=N/c1ncn[nH]1 | 51 | x | n | n | n | n | n
CCOC(=O)c1cnc(-n2[nH]c(C)cc2=O)[nH]c1=O | 70 | n | x | x | n | n | 13µM
CN(C)CCN1C(=O)C(=O)/C(=C(/O)c2ccc(S(=O)(=O)N3CCOCC3)cc2)C1c1ccc(Br)cc1 (centres undefined) | n | n | n | n | n | n | x
C#CCOCCOCCOCCNc1nc(N2CCN(C(=O)[C@H](CCC(=O)O)n3cc([C@@H](N)CCCCN)nn3)CC2)nc(N2CCN(C(=O)[C@H](CCCCN)n3cc([C@@H](N)CC(N)=O)nn3)CC2)n1 | 51 | n | n | n | n | n | n
COc1ccc(O)c(/C=N/Nc2nc3ccccc3[nH]2)c1 | n | x | n | n | n | n | x
CC(=NNC(=O)c1ccco1)c1cccc(NC(=O)c2ccc(C)o2)c1 | x | n | x | x | x | x | x
CC(=NN1CCN(Cc2ccc(C)cc2)CC1)c1ccco1 | x | n | x | x | x | x | x
COc1ccccc1-c1nnc(NC(=O)Cc2ccccc2)o1 | 54 | n | n | n | n | n | n
CC1CN(CCOc2ccc([N+](=O)[O-])cc2)CC(C)O1 (centres undefined) | n | n | n | n | n | n | x
COc1cccc(C(C)=NNC(=O)c2ccc(N(C)C)cc2)c1 | x | n | x | x | x | x | x
ON=C1CCCc2ccc3ccccc3c21 | x | n | x | x | x | x | x
C/C=C/C=NNC(=O)CN(c1ccc(Br)cc1)S(=O)(=O)c1ccccc1 | x | n | x | x | x | x | x
N#C/C(=C\c1cccc([N+](=O)[O-])c1)c1nnc2n1CCCCC2 | n | n | n | n | n | n | x
CC(C)(C)c1cc(C=NO)cc(C(C)(C)C)c1O | x | n | x | x | x | x | x
CC1=Nn2c(nnc2-c2ccccn2)SC1 | 44 | n | n | n | n | n | n
O=C(OCCN1C(=O)c2cccc3c(N4CCOCC4)ccc(c23)C1=O)c1cccc(Cl)c1 | x | n | x | x | n | n | x
Cc1oc(C(=O)O)cc1COc1cccc2cccnc12 | 59 | n | n | n | n | n | n
Cc1ccc(N2C(=O)CC(Sc3nccc(C)n3)C2=O)cc1 (centres undefined) | n | n | n | n | n | n | x
COc1ccc(-c2nc(C#N)c(N3CCCCC3)o2)cc1 | 54 | n | n | n | n | n | 71µM
COc1cc(-c2nnc(NC(=O)c3ccco3)o2)cc(OC)c1OC | 43 | n | n | n | n | n | n
O=C(c1cc(-c2ccccc2)on1)N1CCc2cccnc21 | x | x | x | x | x | x | n
Cc1ccc(/C(O)=C2/C(=O)C(=O)N(CCN3CCOCC3)C2c2cccnc2)cc1 (centres undefined) | n | n | n | n | n | n | x
CCC(/C=C1\Sc2ccc(OC)cc2N1CC)=C\c1sc2ccc(OC)cc2[n+]1CCCS(=O)(=O)[O-] | n | n | n | n | n | n | x
Oc1ccccc1C=NCCN=Cc1ccccc1O | n | n | n | n | n | n | x
COCCNC(=O)C[C@@H]1C[C@H]2c3cc(NC(=O)C4CCOCC4)ccc3O[C@H]2[C@H](CO)O1 | + | x | x | x | x | x | n
SMILES | ARNT TACC3 PPI | UCH37 DUB inh | Cardiac RTF inh | cardiac RTF act | Efflux pump mplx | SUMO Mot1 rescue | AlphaScreen ctr
COc1ccc(OC)c(NC(=O)CSc2ccc3nnc(-c4ccccn4)n3n2)c1 | 53 | n | n | n | n | n | n
COc1ccc(NC(=O)CSc2nnc(-c3ccccn3)n2N)cc1 | 55 | n | n | n | n | n | n
CCS(=O)(=O)c1ccc(N=Nc2ccc(O)c3ncccc23)c(OC)c1 | n | n | n | n | x | x | x
O=C(NN=C1CCCC1)c1ccc(O)cc1O | 48 | n | n | n | n | n | n
c1ccc(-c2csc(Nc3nc(-c4ccccn4)nnc3-c3ccccc3)n2)cc1 | x | x | x | x | x | x | 2.2µM
COc1ccc(C(=O)Oc2ccc(C=NNC(=O)c3ccccc3OC)cc2[N+](=O)[O-])cc1 | x | n | x | x | x | x | x
c1ccc(C2=Nn3c(nnc3-c3ccccn3)SC2)cc1 | 61 | n | n | n | n | n | n
O=C1CN(C(=O)c2ccccc2F)C(c2ccc(F)cc2)c2cc(Br)ccc2N1 (centres undefined) | n | n | n | n | n | n | x
Cc1ccccc1-n1c(SCC(=O)Nc2ccc3c(c2)OCO3)nnc1-c1ccccn1 | 61 | n | n | n | n | n | n
C[C@H](CO)N1C[C@H](C)[C@H](CN(C)Cc2cccnc2)Oc2cc(C#CCN(C)C)ccc2S1(=O)=O | + | x | x | x | x | x | n
COc1ccc(S(=O)(=O)N2CCCOC2CNC(=O)C(=O)NCCCn2ccnc2)cc1OC (centres undefined) | 40 | n | n | n | n | n | n
CCCn1c(O)c(/C=C2\C=NN=C2c2ccccc2)sc1=S | n | n | n | n | n | x | x
COc1cc(C=NOCC(=O)Nc2ccc(OC(F)F)cc2)ccc1OCc1ccccc1 | x | n | x | x | x | x | x
O=C(NN=Cc1sc(N2CCOCC2)nc1-c1ccccc1)c1cccc(S(=O)(=O)N2CCCC2)c1 | x | n | x | x | x | x | x
Fc1ccc(/C=N/Nc2ncnc3nc[nH]c23)cc1F | 52 | x | n | n | n | n | n
COC(=O)c1ccccc1NC(=O)c1ccccc1N(C)S(C)(=O)=O | n | n | n | n | n | n | x
Cc1nnc(SCC(=O)Nc2nnc(-c3ccccc3)o2)s1 | 56 | n | n | n | n | n | n

Screening results: PubChem BioAssay, several laboratories
